Laboratory results reported in ChEMBL document CHEMBL4680306, “The 3-D conformational shape of N-naphthyl-cyclopenta[d]pyrimidines affects their potency as microtubule targeting agents and their antitumor activity” (Bioorg Med Chem, 2021).
pEC50, pIC50: −log10 of the molar value.

Assays:
[1] = Induction of microtubule depolymerisation in rat A-10 cell line measured after 18 hrs by indirect immunofluorescence method; settings: a10
Method in brief: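 Rat A-10 cells, chosen because they arrest in interphase without significant mitotic accumulation, were exposed to compounds for 18 h. Cellular microtubules were then visualized by indirect immunofluorescence. EC50 values come from at least three independent experiments.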

SN12C = assay: Cytotoxicity against human SN12C cells assessed as inhibition of cell growth measured after 48 hrs by SRB assay; type: functional
MDA-MB-435 [2] = assay: Cytotoxicity against human MDA-MB-435 cells assessed as inhibition of cell growth measured after 48 hrs by SRB assay; type: functional
U-251 = assay: Cytotoxicity against human U-251 cells assessed as inhibition of cell growth measured after 48 hrs by SRB assay; type: functional
KM12 = assay: Cytotoxicity against human KM12 cells assessed as inhibition of cell growth measured after 48 hrs by SRB assay; type: functional
A498 = assay: Cytotoxicity against human A498 cells assessed as inhibition of cell growth measured after 48 hrs by SRB assay; type: functional
PC-3 = assay: Cytotoxicity against human PC-3 cells assessed as inhibition of cell growth measured after 48 hrs by SRB assay; type: functional
HeLa = assay: Antiproliferative activity against human HeLa cells assessed as decrease in cell growth measured after 48 hrs by SRB method; type: functional, cell-based
TK-10 = assay: Cytotoxicity against human TK-10 cells assessed as inhibition of cell growth measured after 48 hrs by SRB assay; type: functional
SF-539 = assay: Cytotoxicity against human SF-539 cells assessed as inhibition of cell growth measured after 48 hrs by SRB assay; type: functional
RPMI-8226 = assay: Cytotoxicity against human RPMI-8226 cells assessed as inhibition of cell growth measured after 48 hrs by SRB assay; type: functional
K562 = assay: Cytotoxicity against human K562 cells assessed as inhibition of cell growth measured after 48 hrs by SRB assay; type: functional
ACHN = assay: Cytotoxicity against human ACHN cells assessed as inhibition of cell growth measured after 48 hrs by SRB assay; type: functional
MCF7 = assay: Cytotoxicity against human MCF7 cells assessed as inhibition of cell growth measured after 48 hrs by SRB assay; type: functional
Hs-578T = assay: Cytotoxicity against human Hs-578T cells assessed as inhibition of cell growth measured after 48 hrs by SRB assay; type: functional
MDA-MB-435 [3] = assay: Antiproliferative activity against human MDA-MB-435 cell line assessed as inhibition of cell proliferation measured after 48 hrs by SRB assay; type: functional, cell-based; settings: MDA-MB-435, 48 h
Method in brief: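 MDA-MB-435 melanoma cells were assessed by sulforhodamine B assay. IC50 is the mean ± SD of at least three independent experiments, each run in triplicate.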

HCT-15 = assay: Cytotoxicity against human HCT-15 cells assessed as inhibition of cell growth measured after 48 hrs by SRB assay; type: functional
T47D = assay: Cytotoxicity against human T47D cells assessed as inhibition of cell growth measured after 48 hrs by SRB assay; type: functional
[4] = Inhibition of bovine tubulin polymerization assessed as reduction in extent of assembly preincubated for 15 mins followed by addition of reaction mixture measured after 20 mins by turbidimetric assay; design: species or system Bos taurus
Method in brief: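 After chilling, GTP was added (0.4 mM final). Turbidity at 350 nm was read after a jump from 0 °C to 30 °C.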

CAKI-1 = assay: Cytotoxicity against human CAKI-1 cells assessed as inhibition of cell growth measured after 48 hrs by SRB assay; type: functional
A549 = assay: Cytotoxicity against human A549 cells assessed as inhibition of cell growth measured after 48 hrs by SRB assay; type: functional
CCRF-CEM = assay: Cytotoxicity against human CCRF-CEM cells assessed as inhibition of cell growth measured after 48 hrs by SRB assay; type: functional
LOX IMVI = assay: Cytotoxicity against human LOX IMVI cells assessed as inhibition of cell growth measured after 48 hrs by SRB assay; type: functional
COLO 205 = assay: Cytotoxicity against human COLO 205 cells assessed as inhibition of cell growth measured after 48 hrs by SRB assay; type: functional
[5] = Relative resistance, ratio of IC50 for inhibition of beta3 Tubulin (unknown origin) expressed in human HeLa cell line assessed as inhibition of cell proliferation to IC50 antiproliferative activity against human HeLa cells
HOP-92 = assay: Cytotoxicity against human HOP-92 cells assessed as inhibition of cell growth measured after 48 hrs by SRB assay; type: functional
SW-620 = assay: Cytotoxicity against human SW-620 cells assessed as inhibition of cell growth measured after 48 hrs by SRB assay; type: functional

COc1cccc2cc(N(C)c3nc(C)nc4c3CCC4)ccc12
6.01: pIC50 [4]
0.8: Ratio IC50 [5]
8.55: pIC50 (MDA-MB-435 [3])
9320 nM: GI50 (TK-10)
28.5 nM: GI50 (HOP-92)
8.47: pIC50 (HeLa)
< 10 nM: GI50 (SN12C) | GI50 (MDA-MB-435 [2]) | GI50 (U-251) | GI50 (KM12) | GI50 (A498) | GI50 (PC-3) | GI50 (SF-539) | GI50 (RPMI-8226) | GI50 (K562) | GI50 (ACHN) | GI50 (MCF7) | GI50 (Hs-578T) | GI50 (HCT-15) | GI50 (T47D) | GI50 (CAKI-1) | GI50 (A549) | GI50 (CCRF-CEM) | GI50 (LOX IMVI) | GI50 (COLO 205) | GI50 (SW-620)
8.35: pEC50 [1]
